Screening data (PubChem BioAssay)
TPT1 inhibitor: blocks Candida albicans tRNA 2'-phosphotransferase | recombinant caTPT1, FP RNA substrate dephosphorylation | inhibition, % at 5 µM | hit rate 0.81% among 300,000;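 active = inhibition above the mean of all tested compounds plus 3 SD, set per screening campaign, cut at about 24% in these data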;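 note: plate controls were DMSO alone for no effect and ferristatin control at 100 nM for full effect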
SENP1 FRET inh: SENP1 (human) catalytic domain inhibition | hit rate 0.21% among 360,000 | recombinant SENP1 catalytic domain, CyPet-SUMO1-YPet FRET cleavage | AID 624204 | Q9P0U3 | inhibition, % at 10 µM;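 active = inhibition at least 30% at 10 µM, raw YFP signal under a set limit, fluorescence ratio 0.5 to 1.5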;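 note: 0% = enzyme with DMSO and 100% = no enzyme wells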
Target sequence (Q9P0U3 419-644 limits assumed): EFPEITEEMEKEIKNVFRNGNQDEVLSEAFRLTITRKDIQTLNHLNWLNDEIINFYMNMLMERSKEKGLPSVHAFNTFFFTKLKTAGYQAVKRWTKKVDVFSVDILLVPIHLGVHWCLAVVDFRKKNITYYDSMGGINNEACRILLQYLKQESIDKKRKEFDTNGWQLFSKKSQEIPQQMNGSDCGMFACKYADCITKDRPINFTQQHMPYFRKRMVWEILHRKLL
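Assay system – human recombinant His6-tagged SENP1 catalytic domain enzyme · Input – SENP1 enzyme, 20 pM final · Buffer or medium – Tris pH 8 buffer plus EDTA, NaCl, BME, BSA, NP40, catalase · Schedule – 50 min reaction at room temperature · Technique – FRET read of cyan and yellow fluorescence · Control set – no-enzyme wells low, DMSO-plus-enzyme wells high control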
Rpn11 block: inhibitors of human proteasome Rpn11; O00487; human 26S proteasome, Ub4-pepOG fluorescence polarization; 20S core pre-blocked with epoxomicin; inhibition, % at 20 µM; hit rate 0.59% among 360,000;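 active = inhibition at 20 µM, scaled to each plate's controls, above about 33%, limit read from the data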
Target sequence (O00487 whole entry, looked up): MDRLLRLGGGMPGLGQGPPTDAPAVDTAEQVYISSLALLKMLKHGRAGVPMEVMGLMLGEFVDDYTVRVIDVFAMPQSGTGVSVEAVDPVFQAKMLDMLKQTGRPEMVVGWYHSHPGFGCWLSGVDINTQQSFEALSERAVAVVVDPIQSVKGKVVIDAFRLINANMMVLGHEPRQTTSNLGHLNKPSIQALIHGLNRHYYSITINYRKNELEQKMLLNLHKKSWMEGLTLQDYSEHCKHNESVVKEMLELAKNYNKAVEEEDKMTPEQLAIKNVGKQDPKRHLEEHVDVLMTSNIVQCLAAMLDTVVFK
CSN deneddyl inh: CSN deneddylation inhibition; Q92905; Purified CSN, SCF-Nedd8-OG deneddylation, fluorescence polarization; inhibition, % at 12.5 µM; hit rate 0.38% among 360,000; AID 651999;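 active = pattern-corrected inhibition above about 35%, with an unprinted fluorescence ratio check between 0.5 and 1.5, limit read from the data, passing the limit was not always enough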;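 note: 0% = enzyme with substrate and 100% = substrate without enzyme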
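Assay system: HEK293T-derived human Csn5 enzyme; quantity: 0.24 nM enzyme; medium: Tris/NaCl/DTT buffer, pH 7.5; also added: substrate SCFSkp2-Nedd8OG, 10 nM; doses: 12.5 µM compound; schedule: 90 min reaction at room temperature; signal: FP; read-out: % inhibition of substrate cleavage by Csn5; benchmarks: substrate-only high control, full reaction low control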
HNF4A DNA FP: change in binding of human HNF4 alpha to DNA; hit rate 0.3% among 360,000; P41235; HNF4a-FITC DNA binding, fluorescence polarization, 1 h; AID 1224865; activity change, % at 10 µM; in the data active = activity change above about 30%, passing the limit was not always enough
Active calls of the source: *. This is a sample that favours compounds with a hit; in the whole collection about 1.6% have one here.

Results for CNc1ccccc1C(=O)OC(C)C(=O)Nc1ccc(Cl)cn1 (centres undefined) ?
TPT1 inhibitor: 1; SENP1 FRET inh: -9; Rpn11 block: 0; CSN deneddyl inh: 3; HNF4A DNA FP: 4

How did CN1/C(=C\C(=O)c2ccco2)C(C)(C)c2ccccc21 do in these assays?
TPT1 inhibitor: 1; SENP1 FRET inh: -23; CSN deneddyl inh: 34; HNF4A DNA FP: 42*

Results for CC1(c2nnnn2-c2ccc3c(c2)OCCO3)CCC(=O)N1CCCn1ccnc1 (centres undefined) ?
SENP1 FRET inh: -1; CSN deneddyl inh: 102*; HNF4A DNA FP: -1

How did COc1ccc(NS(=O)(=O)c2cc(N=Nc3c(O)[nH]c(=O)[nH]c3=O)ccc2OC)cc1Br do in these assays?
SENP1 FRET inh: 8; Rpn11 block: 7; CSN deneddyl inh: 7; HNF4A DNA FP: 3

Results for COc1cc(-c2onc3ccc(Br)cc23)cc(OC)c1OC ?
TPT1 inhibitor: 2; SENP1 FRET inh: -120; Rpn11 block: 1; CSN deneddyl inh: -6; HNF4A DNA FP: 43*

What do the screens show for `COc1ccccc1/C=C1\SC(=S)N(C(C(=O)O)c2ccccc2)C1=O` (centres undefined)?
TPT1 inhibitor: 4; SENP1 FRET inh: -9; Rpn11 block: -5; CSN deneddyl inh: 1; HNF4A DNA FP: -7

What do the screens show for `CN1CCc2c(sc3c2C(=O)NC(c2ccco2)N3)C1` (centres undefined)?
TPT1 inhibitor: -3; SENP1 FRET inh: -32; Rpn11 block: 11; CSN deneddyl inh: 10; HNF4A DNA FP: -13

How did CN(C)c1ccc(C#Cc2ccc3cc(CCO)oc(=O)c3c2)cc1 do in these assays?
SENP1 FRET inh: -35; Rpn11 block: 64*; CSN deneddyl inh: 2; HNF4A DNA FP: 9

Results for CC(C)c1ccc(C(=O)N2CCCC(c3cc(C(=O)Nc4ccc5c(c4)OCO5)no3)C2)cc1 (centres undefined) ?
SENP1 FRET inh: 1; Rpn11 block: 12; CSN deneddyl inh: -2; HNF4A DNA FP: 2

How did Cc1ccc2cc3c(N)c(C(=O)N4CC(=O)Nc5ccccc54)sc3nc2c1 do in these assays?
TPT1 inhibitor: 34*

How did N#Cc1ccc(Oc2nc(C(N)=O)cc(-c3ccccc3)n2)cc1 do in these assays?
TPT1 inhibitor: 2; SENP1 FRET inh: 0; Rpn11 block: -4; CSN deneddyl inh: -3; HNF4A DNA FP: 2

Results for COc1ccc(C(=O)COC(=O)c2cc(S(=O)(=O)N3CCCCC3)ccc2N2CCOCC2)c(OC)c1 ?
TPT1 inhibitor: 0; SENP1 FRET inh: 3; Rpn11 block: 4; CSN deneddyl inh: -2; HNF4A DNA FP: -1

How did O=C(COC(=O)C1CC1)Nc1ccc2c(c1)OCO2 do in these assays?
TPT1 inhibitor: 0; SENP1 FRET inh: 0; Rpn11 block: -10; CSN deneddyl inh: -2; HNF4A DNA FP: 5

Results for O=C(c1ccccc1)c1ccc(O)cc1O ?
TPT1 inhibitor: -20; SENP1 FRET inh: 54*; Rpn11 block: -127; CSN deneddyl inh: -78; HNF4A DNA FP: -105

What do the screens show for `Cc1ccc(-c2nc(Nc3cccc(O)c3)c3ccccc3n2)cc1`?
TPT1 inhibitor: 1; SENP1 FRET inh: -3; Rpn11 block: 2; CSN deneddyl inh: 5; HNF4A DNA FP: 3

What do the screens show for `COc1cccc(NC(=O)NC2CCCc3ccccc32)c1` (centres undefined)?
TPT1 inhibitor: -4; SENP1 FRET inh: 0; Rpn11 block: -4; CSN deneddyl inh: 4; HNF4A DNA FP: -2

Results for CN(C)CCNc1ccc(CO)c2sc3ccc(O)cc3c(=O)c12 ?
SENP1 FRET inh: 27; Rpn11 block: 39; CSN deneddyl inh: 5; HNF4A DNA FP: 36*

Results for COc1ccc(S(=O)Cc2ccc(C(=O)NCc3cccc(OC)c3)o2)cc1 (centres undefined) ?
TPT1 inhibitor: 2; SENP1 FRET inh: 2; Rpn11 block: -15; CSN deneddyl inh: 0; HNF4A DNA FP: 0

Results for CC(C)N1CCc2c(sc(NC(=O)CCc3ccccc3)c2C(N)=O)C1 ?
TPT1 inhibitor: 2; SENP1 FRET inh: -27; Rpn11 block: 2; CSN deneddyl inh: 11; HNF4A DNA FP: -1

Results for CC(C)(C)c1ccc(-c2cn(-c3ccc(Br)cc3)c3[n+]2CCCS3)cc1 ?
SENP1 FRET inh: 2; Rpn11 block: -10; CSN deneddyl inh: -4; HNF4A DNA FP: 2

What do the screens show for `COc1ccc(C)cc1S(=O)(=O)Nc1ccc(-n2c(C)nc3ccccc3c2=O)cc1`?
TPT1 inhibitor: 3; SENP1 FRET inh: 3; Rpn11 block: 0; CSN deneddyl inh: 0; HNF4A DNA FP: 2

What do the screens show for `CCOC(=O)C(=CNc1ccc2c(c1)c1ccccc1n2CC)C(=O)OCC`?
TPT1 inhibitor: -1; SENP1 FRET inh: -2; Rpn11 block: 8; CSN deneddyl inh: 1; HNF4A DNA FP: 36*

What do the screens show for `CC(C)(C)CNC(=O)c1cccc2c1C(=O)c1ccc(N3CCCC3)cc1S2(=O)=O`?
SENP1 FRET inh: -29; CSN deneddyl inh: 42*; HNF4A DNA FP: 88

What do the screens show for `O=C(/C=C/c1cn(CC(O)CN2CCCCC2)c2ccccc12)c1ccccc1` (centres undefined)?
SENP1 FRET inh: -35; Rpn11 block: 42*; CSN deneddyl inh: 11; HNF4A DNA FP: 2

What do the screens show for `CC1=NN(c2ccccc2)C(=O)/C1=C\c1ccc(Br)s1`?
TPT1 inhibitor: 0; SENP1 FRET inh: 1; Rpn11 block: -3; CSN deneddyl inh: 3; HNF4A DNA FP: -3

Results for COc1ccc(/C=C2\N=C3CCCCCN3C2=O)cc1OC ?
TPT1 inhibitor: -5; SENP1 FRET inh: -11; Rpn11 block: -3; CSN deneddyl inh: 6; HNF4A DNA FP: 4

How did CCc1ccc2c(c1)c1nc(C)sc1n2CC do in these assays?
TPT1 inhibitor: 3; SENP1 FRET inh: 4; Rpn11 block: 5; CSN deneddyl inh: 54*; HNF4A DNA FP: -3

What do the screens show for `Nc1c(-c2ccccn2)cnn1-c1nc(-c2ccc(F)cc2)cs1`?
TPT1 inhibitor: 2; SENP1 FRET inh: 2; Rpn11 block: 0; CSN deneddyl inh: -7; HNF4A DNA FP: -2

What do the screens show for `COc1ccccc1Cc1c(-c2ccc(C#N)cc2)nc2c(Cl)cc(C(F)(F)F)cn12`?
SENP1 FRET inh: -17; CSN deneddyl inh: 46*; HNF4A DNA FP: 61

What do the screens show for `C=CCN1C(=O)C(O)(CC(=O)c2ccc(-n3cccc3)cc2)c2ccccc21` (centres undefined)?
TPT1 inhibitor: -2; SENP1 FRET inh: -2; Rpn11 block: 1; CSN deneddyl inh: -4; HNF4A DNA FP: 8

What do the screens show for `O=C(CCCSc1ccccc1)Nc1nc(-c2ccco2)c(-c2ccco2)s1`?
TPT1 inhibitor: 4; SENP1 FRET inh: -9; Rpn11 block: 25; CSN deneddyl inh: 43*; HNF4A DNA FP: 8
